Measurements reported in ChEMBL document CHEMBL3526065, “Metabolism of [6]-shogaol in mice and in cancer cells” (Drug Metab Dispos, 2012).

Tests used:
[1] = Drug excretion in C57BL/6J mouse feces assessed as 5-methoxy-1-(4'-hydroxy-3'-methoxyphenyl)-decan-3-one formation at 200 mg/kg, po by HPLC-ECD analysis relative to control; assay type: ADME, organism-based; set-up: dose 200 mg/kg, route oral; settings: in vivo
Procedure, shortened: (§1)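 Female C57BL/6J mice gavaged once with 200 mg/kg in corn oil, or corn oil alone (n = 5 each). 24-h feces collected in metabolic cages. Feces extracted by sonication 90 min in MeOH/H2O (50/50) + 0.1% acetic acid, centrifuged, diluted fivefold. Analysed by HPLC with electrochemical array detection (Gemini C18, phosphate/acetonitrile/THF gradient), compared against vehicle controls.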

[2] = Drug excretion in C57BL/6J mouse feces assessed as 5-methylthio-1-(4'-hydroxy-3'-methoxyphenyl)-decan-3-one formation at 200 mg/kg, po by HPLC analysis relative to control; assay type: ADME, organism-based; set-up: dose 200 mg/kg, route oral; settings: in vivo; procedure, shortened: as §1
HT-29 [3] = test: Drug metabolism in human HT-29 cells assessed as 1-(4'-hydroxy-3'-methoxyphenyl)-decan-3-ol formation at 10 uM by HPLC-ECD analysis; assay type: ADME, cell-based; settings: ht-29, 10 µM
Procedure, shortened: (§2)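 Cells (1.0 × 10⁶) attached 24 h in six-well plates, then exposed to 10 μM final in McCoy's 5A with 10% FBS. Extracted with equal volume acetonitrile, diluted 5-fold, analysed by HPLC with electrochemical detection.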

[4] = Antioxidant activity assessed as DPPH radical scavenging activity; assay type: physicochemical
[5] = Drug recovery in C57BL/6J mouse urine assessed as sulfated form of metabolite formation at 200 mg/kg, po by LC/MS analysis; assay type: ADME, organism-based; set-up: dose 200 mg/kg, route oral; settings: in vivo
Procedure, shortened: (§3)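 Female C57BL/6J mice gavaged with 200 mg/kg in corn oil or vehicle (n = 5); 24-h urine collected in metabolic cages. 50 μl urine deproteinized with MeOH. Analysis with and without deconjugation.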

Plasma [6] = test: Drug metabolism in A/J mouse plasma assessed as glucuronidated form of metabolite formation at 200 mg/kg, po after 2 to 4 hrs by HPLC-ECD analysis; settings: in vivo
Plasma [7] = test: Drug metabolism in C57BL/6J mouse plasma assessed as sulfated form of metabolite formation at 200 mg/kg, po after 2 to 4 hrs by LC/MS analysis; assay type: ADME, organism-based; set-up: dose 200 mg/kg, route oral; settings: in vivo
[8] = Drug recovery in C57BL/6J mouse urine assessed as glucuronidated form of metabolite formation at 200 mg/kg, po by LC/MS analysis; assay type: ADME, organism-based; set-up: dose 200 mg/kg, route oral; settings: in vivo; procedure, shortened: as §3
NCI-H1299 [9] = test: Induction of apoptosis in human H1299 cells assessed as apoptotic cells at 10 uM after 24 hrs by TUNEL assay; assay type: functional
Procedure, shortened: (§4)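 HCT-116 or H-1299 cells seeded at 1.0 × 10⁵/well, after 24 h exposed for 24 h to compound (10–80 μM) or DMSO control. Cells were proteinase K-pretreated, formaldehyde-fixed, and slide-mounted for peroxidase TUNEL staining. Ten fields per slide counted at 400×; brown-nucleus cells given as percentage of total cells; mean ± S.E., n = 10.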

NCI-H1299 [10] = test: Induction of apoptosis in human H1299 cells assessed as apoptotic cells at 20 uM after 24 hrs by TUNEL assay; assay type: functional; procedure, shortened: as §4
[11] = Drug excretion in C57BL/6J mouse feces assessed as 3',4'-dihydroxyphenyl-decan-3-one formation at 200 mg/kg, po by HPLC-ECD analysis relative to control; assay type: ADME, organism-based; set-up: dose 200 mg/kg, route oral; settings: in vivo; procedure, shortened: as §1
[12] = Drug metabolism in human HCT116 cells assessed as 1-(4'-hydroxy-3'-methoxyphenyl)-4-decen-3-ol formation at 10 uM after 24 hrs by HPLC-ECD analysis; assay type: ADME, cell-based; settings: hct-116, 24 h; procedure, shortened: as §2
[13] = Drug excretion in C57BL/6J mouse feces assessed as 1-(4'-hydroxy-3'-methoxyphenyl)-decan-3-ol formation at 200 mg/kg, po by HPLC-ECD analysis relative to control; assay type: ADME, organism-based; set-up: dose 200 mg/kg, route oral; settings: in vivo; procedure, shortened: as §1
HCT-116 [14] = test: Induction of apoptosis in human HCT116 cells assessed as apoptotic cells at 10 uM after 24 hrs by TUNEL assay; assay type: functional; procedure, shortened: as §4
Plasma [15] = test: Drug metabolism in A/J mouse plasma assessed as sulfated form of metabolite formation at 200 mg/kg, po after 2 to 4 hrs by HPLC analysis; settings: in vivo
[16] = Drug excretion in C57BL/6J mouse feces assessed as (2R)-2-amino-3-(3-hydroxy-1-(4-hydroxy-3-methoxyphenyl)decan-5-ylthio)propanoic acid formation at 200 mg/kg, po by HPLC-ECD analysis relative to control; assay type: ADME, organism-based; set-up: dose 200 mg/kg, route oral; settings: in vivo; procedure, shortened: as §1
[17] = Drug metabolism in human HCT116 cells assessed as 1-(4'-hydroxy-3'-methoxyphenyl)-decan-3-ol formation at 10 uM after 24 hrs by HPLC-ECD analysis; assay type: ADME, cell-based; settings: hct-116, 24 h; procedure, shortened: as §2
[18] = Drug excretion in C57BL/6J mouse feces assessed as 2-((2R)-2-amino-3-(3-hydroxy-1-(4-hydroxy-3-methoxyphenyl)decan-5-ylthio)propanamido)acetic acid formation at 200 mg/kg, po by HPLC-ECD analysis relative to control; assay type: ADME, organism-based; set-up: dose 200 mg/kg, route oral; settings: in vivo; procedure, shortened: as §1
[19] = Drug excretion in C57BL/6J mouse feces assessed as 1-(4'-hydroxy-3'-methoxyphenyl)-decan-3-one formation at 200 mg/kg, po by HPLC analysis relative to control; assay type: ADME, organism-based; set-up: dose 200 mg/kg, route oral; settings: in vivo; procedure, shortened: as §1
[20] = Drug recovery in C57BL/6J mouse urine assessed as glucuronidated form of metabolite formation at 200 mg/kg, po by HPLC-ECD analysis; assay type: ADME, organism-based; set-up: dose 200 mg/kg, route oral; settings: in vivo; procedure, shortened: as §3
[21] = Drug excretion in C57BL/6J mouse feces assessed as 5-cysteinyl-[6]-shogaol formation at 200 mg/kg, po by HPLC-ECD analysis relative to control; assay type: ADME, organism-based; set-up: dose 200 mg/kg, route oral; settings: in vivo; procedure, shortened: as §1
[22] = Drug metabolism in mouse CL-13 cells assessed as 1-(4'-hydroxy-3'-methoxyphenyl)-decan-3-one formation at 10 uM by HPLC-ECD analysis; assay type: ADME, cell-based; settings: cl-13, 10 µM; procedure, shortened: as §2
Plasma [23] = test: Drug metabolism in A/J mouse plasma assessed as glucuronidated form of metabolite formation at 200 mg/kg, po after 2 to 4 hrs by LC/MS analysis; settings: in vivo
[24] = Drug excretion in C57BL/6J mouse feces assessed as 5-methylthio-1-(4'-hydroxy-3'-methoxyphenyl)-decan-3-ol formation at 200 mg/kg, po by HPLC-ECD analysis relative to control; assay type: ADME, organism-based; set-up: dose 200 mg/kg, route oral; settings: in vivo; procedure, shortened: as §1
[25] = Drug metabolism in human HCT116 cells assessed as 1-(4'-hydroxy-3'-methoxyphenyl)-decan-3-one formation at 10 uM after 24 hrs by HPLC-ECD analysis; assay type: ADME, cell-based; settings: hct-116, 24 h; procedure, shortened: as §2
[26] = Drug recovery in C57BL/6J mouse urine assessed as sulfated form of metabolite formation at 200 mg/kg, po by HPLC-ECD analysis; assay type: ADME, organism-based; set-up: dose 200 mg/kg, route oral; settings: in vivo; procedure, shortened: as §3
[27] = Cytotoxicity against human H1299 cells assessed as growth inhibition after 24 hrs by MTT assay; assay type: functional, cell-based; settings: NCI-H1299, 24 h
Procedure, shortened: (§5)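 Cells seeded at 3000/well, attached 24 h at 37°C, then exposed to test agents (0–80 μM, 0.1% DMSO final) for 24 h in McCoy's 5A with 10% FBS. Medium replaced with 2.41 mM MTT for 3 h at 37°C; formazan dissolved in DMSO, absorbance 550 nm. Viability as percentage of DMSO control; mean ± S.D., n = 6.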

[28] = Drug excretion in C57BL/6J mouse feces assessed as 5-N-acetylcysteinyl-[6]-shogaol formation at 200 mg/kg, po by HPLC-ECD analysis relative to control; assay type: ADME, organism-based; set-up: dose 200 mg/kg, route oral; settings: in vivo; procedure, shortened: as §1
[29] = Cytotoxicity against human HCT116 cells assessed as growth inhibition after 24 hrs by MTT assay; assay type: functional, cell-based; settings: HCT-116, 24 h; procedure, shortened: as §5
[30] = Drug metabolism in mouse CL-13 cells assessed as 1-(4'-hydroxy-3'-methoxyphenyl)-decan-3-ol formation at 10 uM after 24 hrs by HPLC-ECD analysis; assay type: ADME, cell-based; settings: cl-13, 24 h; procedure, shortened: as §2
[31] = Drug metabolism in human H1299 cells assessed as 1-(4'-hydroxy-3'-methoxyphenyl)-decan-3-one formation at 10 uM after 24 hrs by HPLC-ECD analysis; assay type: ADME, cell-based; settings: nci-h1299, 24 h; procedure, shortened: as §2
[32] = Drug excretion in C57BL/6J mouse feces assessed as (2R)-2-acetamido-3-(3-hydroxy-1-(4-hydroxy-3-methoxyphenyl)decan-5-ylthio)propanoic acid formation at 200 mg/kg, po by HPLC-ECD analysis relative to control; assay type: ADME, organism-based; set-up: dose 200 mg/kg, route oral; settings: in vivo; procedure, shortened: as §1
[33] = Drug metabolism in human H1299 cells assessed as 1-(4'-hydroxy-3'-methoxyphenyl)-decan-3-ol formation at 10 uM after 24 hrs by HPLC-ECD analysis; assay type: ADME, cell-based; settings: nci-h1299, 24 h; procedure, shortened: as §2
[34] = Drug excretion in C57BL/6J mouse feces assessed as 1-(4'-hydroxy-3'-methoxyphenyl)-4-decen-3-ol formation at 200 mg/kg, po by HPLC-ECD analysis relative to control; assay type: ADME, organism-based; set-up: dose 200 mg/kg, route oral; settings: in vivo; procedure, shortened: as §1
HT-29 [35] = test: Drug metabolism in human HT-29 cells assessed as 1-(4'-hydroxy-3'-methoxyphenyl)-decan-3-one formation at 10 uM by HPLC-ECD analysis; assay type: ADME, cell-based; settings: ht-29, 10 µM; procedure, shortened: as §2
HCT-116 [36] = test: Induction of apoptosis in human HCT116 cells assessed as apoptotic cells at 20 uM after 24 hrs by TUNEL assay; assay type: functional; procedure, shortened: as §4

CCCCC/C=C/C(=O)CCc1ccc(O)c(OC)c1 [SHOGAOL]
18.7 µM: IC50 [29]
31.6%: Activity (NCI-H1299 [10])
10.3%: Activity (HCT-116 [14])
31.2%: Activity (HCT-116 [36])
16.9 µM: IC50 [27]
8 µM: IC50 [4]
5.2%: Activity (NCI-H1299 [9])
metabolite_detected: Drug excretion [1] | Drug excretion [2] | Drug metabolism (HT-29 [3]) | Drug recovery [5] | Drug metabolism (Plasma [6]) | Drug metabolism (Plasma [7]) | Drug recovery [8] | Drug excretion [11] | Drug metabolism [12] | Drug excretion [13] | Drug metabolism (Plasma [15]) | Drug excretion [16] | Drug metabolism [17] | Drug excretion [18] | Drug excretion [19] | Drug recovery [20] | Drug excretion [21] | Drug metabolism [22] | Drug metabolism (Plasma [23]) | Drug excretion [24] | Drug metabolism [25] | Drug recovery [26] | Drug excretion [28] | Drug metabolism [30] | Drug metabolism [31] | Drug excretion [32] | Drug metabolism [33] | Drug excretion [34] | Drug metabolism (HT-29 [35])
